pKi: −log10 of the molar value.
Experiments:
[1] = target: T1, Adenosine receptor A1 (Homo sapiens) (UniProt P30542); assay: Forskolin-induced cAMP production at human Adenosine A1 receptor; type: functional
T1 sequence (whole entry): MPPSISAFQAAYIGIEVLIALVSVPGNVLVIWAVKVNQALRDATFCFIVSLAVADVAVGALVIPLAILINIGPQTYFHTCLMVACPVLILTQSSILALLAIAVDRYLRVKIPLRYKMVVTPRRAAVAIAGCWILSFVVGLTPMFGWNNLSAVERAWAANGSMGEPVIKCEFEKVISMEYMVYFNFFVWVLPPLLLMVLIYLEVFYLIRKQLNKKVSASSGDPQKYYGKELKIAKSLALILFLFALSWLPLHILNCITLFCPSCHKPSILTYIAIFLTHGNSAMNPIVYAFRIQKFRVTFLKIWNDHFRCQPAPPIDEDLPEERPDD
Method in brief: (§1)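 Human A1-expressing CHO cells seeded at 2 × 10⁵ cells/well. Next day, 30 min at 37 °C in Hepes-buffered medium pH 7.4 with adenosine deaminase (5 U/mL), cilostamide (50 μM) and rolipram (50 μM). […] Expressed as % of forskolin.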

Adenosine receptor A1 [2] = target: T2, Adenosine receptor A1 (Rattus norvegicus, UniProt P25099); assay: Binding affinity at rat Adenosine A1 receptor in the absence of GTP
T2 sequence (P25099 whole entry): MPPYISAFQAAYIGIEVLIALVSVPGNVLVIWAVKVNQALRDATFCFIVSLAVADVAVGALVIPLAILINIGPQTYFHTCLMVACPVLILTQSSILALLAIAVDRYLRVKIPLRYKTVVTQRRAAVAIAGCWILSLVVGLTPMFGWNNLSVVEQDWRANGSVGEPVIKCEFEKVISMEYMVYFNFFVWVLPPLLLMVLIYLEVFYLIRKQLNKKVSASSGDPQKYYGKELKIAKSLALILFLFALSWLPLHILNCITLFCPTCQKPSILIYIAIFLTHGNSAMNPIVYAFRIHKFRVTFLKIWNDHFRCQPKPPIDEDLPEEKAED
Method in brief: (§2)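 GTP shift taken from these two Ki values. Done only for compounds giving >50% radioligand displacement at 10⁻⁶ M. At least three independent experiments in duplicate.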

Adenosine receptor A1 [3] = target: T2, Adenosine receptor A1; assay: Binding affinity at rat Adenosine A1 receptor in the presence of GTP; method in brief: as §2
Adenosine receptor A1 [4] = target: T3, Adenosine receptor A1 (Homo sapiens, UniProt P30542); assay: Binding affinity at human Adenosine A1 receptor expressed in CHO cells; type: cell-based
T3 sequence (P30542 whole entry): T1 sequence (whole entry)
Method in brief: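 Membranes from CHO cells stably expressing human A1 receptor (~3 pmol/mg protein), 6 μg, incubated 1 h at 25 °C in 50 mM Tris HCl pH 7.4 with ~1.6 nM [³H]DPCPX and increasing test concentrations. Stopped by dilution in ice-cold buffer, then filtration. At least three independent experiments in duplicate.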

[5] = target: T1, Adenosine receptor A1 (Homo sapiens); assay: Forskolin-induced cAMP production at human A1 adenosine receptor; type: functional; method in brief: as §1
[6] = target: T4, Adenosine receptor A1 (Rattus norvegicus) (UniProt P25099); assay: Percent displacement of radioligand at 10e-6 M from rat Adenosine A1 receptor
T4 sequence (whole entry): T2 sequence (P25099 whole entry)
Method in brief: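 Radioligand displacement by ligand at 10⁻⁶ M, using rat cortical membranes labelled with [³H]DPCPX.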

[7] = target: T1, Adenosine receptor A1 (Homo sapiens); assay: Forskolin-induced cAMP production at human Adenosine A1 receptor receptor; type: functional; method in brief: as §1
Adenosine receptor A2a = Adenosine receptor A2a (Rattus norvegicus, UniProt P30543); assay: Binding affinity at rat Adenosine A2A receptor
Sequence of Adenosine receptor A2a (P30543 whole entry): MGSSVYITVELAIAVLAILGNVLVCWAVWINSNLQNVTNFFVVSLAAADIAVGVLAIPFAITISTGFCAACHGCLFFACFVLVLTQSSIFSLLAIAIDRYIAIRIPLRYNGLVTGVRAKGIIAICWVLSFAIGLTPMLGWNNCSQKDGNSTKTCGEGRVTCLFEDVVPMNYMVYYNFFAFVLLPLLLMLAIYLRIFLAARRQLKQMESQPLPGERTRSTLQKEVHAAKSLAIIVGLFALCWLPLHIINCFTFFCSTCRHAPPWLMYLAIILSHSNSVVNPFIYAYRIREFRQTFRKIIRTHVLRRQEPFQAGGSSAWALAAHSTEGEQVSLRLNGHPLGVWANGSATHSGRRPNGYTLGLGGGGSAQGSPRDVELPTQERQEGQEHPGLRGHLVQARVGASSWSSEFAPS
Method in brief: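 Rat striatal membranes with [³H]ZM241385 as radioligand. At least three independent experiments in duplicate.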

Row | Compound | Production [1] [%] | pKi (Adenosine receptor A1 [2]) | pKi (Adenosine receptor A1 [3]) | pKi (Adenosine receptor A1 [4]) | further results
1 | CCCn1c(=O)c2[nH]c(C3CCCC3)nc2n(CCC)c1=O | 157 | – | – | – | –
2 | C[C@H]1O[C@@H](n2cnc3c(NC4CCCC4)ncnc32)[C@H](O)[C@H]1NC(=O)CCCOc1ccccc1 | – | 6.33 | – | – | –
3 | C[C@H]1O[C@@H](n2cnc3c(NC4CCCC4)ncnc32)[C@H](O)[C@H]1O | – | 7.15 | 6.35 | – | –
4 | C[C@H]1O[C@@H](n2cnc3c(NC4CCCC4)ncnc32)[C@H](O)[C@H]1NC(=O)C1(c2ccccc2)CCCCC1 | – | 6.54 | 6.68 | – | –
5 | OC[C@H]1O[C@@H](n2cnc3c(NC4CCCC4)ncnc32)C[C@H]1O | – | 6.96 | 6.33 | – | –
6 | O=C(CCCc1cccs1)N[C@@H]1[C@@H](O)[C@H](n2cnc3c(NC4CCCC4)ncnc32)O[C@@H]1CO | 152 | 7.17 | 7.34 | 6.20 | –
7 | Cc1ccc(C(=O)N[C@@H]2[C@@H](O)[C@H](n3cnc4c(NC5CCCC5)ncnc43)O[C@@H]2CO)cc1C | – | 7.62 | 7.77 | 6.86 | Production [5]: 126%
8 | Cc1ccc(C(=O)N[C@@H]2[C@@H](O)[C@H](n3cnc4c(NC5CCCC5)ncnc43)O[C@@H]2C)cc1F | – | – | – | – | Dispacement [6]: 47%
9 | C[C@H]1O[C@@H](n2cnc3c(NC4CCCC4)ncnc32)[C@H](O)[C@H]1NC(=O)C1CCCC[C@H]1C(=O)c1cccs1 (some centres not stated) | 182 | 7.01 | 7.15 | 6.01 | –
10 | CC(C)c1ccc(C(=O)N[C@@H]2[C@@H](O)[C@H](n3cnc4c(NC5CCCC5)ncnc43)O[C@@H]2CO)cc1 | – | 6.77 | – | – | pKi (Adenosine receptor A2a): 6.36
11 | C[C@H]1O[C@@H](n2cnc3c(NC4CCCC4)ncnc32)[C@H](O)[C@H]1NC(=O)c1ccc(F)c(Cl)c1 | – | – | – | – | Displacement [6]: 44%

More lines, main results first:

Row | Production [1] [%] | pKi (Adenosine receptor A1 [2]) | pKi (Adenosine receptor A1 [3]) | pKi (Adenosine receptor A1 [4]) | Compound | further results
12 | 125 | 7.11 | 7.27 | 6.24 | O=C(N[C@@H]1[C@@H](O)[C@H](n2cnc3c(NC4CCCC4)ncnc32)O[C@@H]1CO)c1ccc(F)c(Cl)c1 | –
13 | – | 6.57 | – | – | CC(C)c1ccc(C(=O)N[C@@H]2[C@@H](O)[C@H](n3cnc4c(NC5CCCC5)ncnc43)O[C@@H]2C)cc1 | –
14 | – | 6.63 | – | – | Cc1ccc(C(=O)N[C@@H]2[C@@H](O)[C@H](n3cnc4c(NC5CCCC5)ncnc43)O[C@@H]2C)cc1C | –
15 | – | 6.62 | – | – | CCc1ccc(C(=O)N[C@@H]2[C@@H](O)[C@H](n3cnc4c(NC5CCCC5)ncnc43)O[C@@H]2C)cc1 | –
16 | 148 | 7.26 | 7.42 | 6.38 | C[C@H]1O[C@@H](n2cnc3c(NC4CCCC4)ncnc32)[C@H](O)[C@H]1NC(=O)CCCc1cccs1 | –
17 | 135 | 6.95 | – | 6.11 | Cc1ccc(C(=O)N[C@@H]2[C@@H](O)[C@H](n3cnc4c(NC5CCCC5)ncnc43)O[C@@H]2CO)cc1F | –
18 | 126 | 6.99 | – | 6.35 | O=C(N[C@@H]1[C@@H](O)[C@H](n2cnc3c(NC4CCCC4)ncnc32)O[C@@H]1CO)c1ccc2c(c1)OCO2 | –
19 | – | 6.55 | 6.59 | 5.93 | Cn1cnc2c(NC3CCCC3)ncnc21 | Production [7]: 139%
20 | – | 6.86 | 6.94 | – | C[C@H]1O[C@@H](n2cnc3c(NC4CCCC4)ncnc32)[C@H](O)[C@H]1NC(=O)C1(c2ccccc2)CCCC1 | –

From ChEMBL document CHEMBL1135932, “5'-Deoxy congeners of 9-(3-amido-3-deoxy-beta-D-xylofuranosyl)-N(6)-cyclopentyladenine: new adenosine A(1) receptor antagonists and inverse agonists” (J Med Chem, 2002)
